# Measurements published in ChEMBL document CHEMBL4699658, “EST64454: a Highly Soluble σ Receptor Antagonist Clinical Candidate for Pain Management” (J Med Chem, 2020).
# Tests used:
# [1] = target: T1, Sigma non-opioid intracellular receptor 1 (Homo sapiens, UniProt Q99720); experiment: Displacement of [3H]-(+)-pentazocine from human sigma1 receptor expressed in HEK293 cell membranes incubated for 120 mins by liquid scintillation counting method; design: species or system Cell membrane
# [2] = Displacement of [3H]-DTG from sigma2 receptor in guinea pig brain membranes incubated for 120 mins by liquid scintillation counting method; format: cell membranes, Cavia porcellus, Cell membrane
# Outline: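 Guinea pig brain membranes (200 μg) incubated with 10 nM [³H]-DTG in 50 mM Tris-HCl pH 8, σ1R masked with 400 nM (+)-SKF10047, at 25 °C for 120 min. Nonspecific binding defined by 10 μM haloperidol. Filtration, three washes with ice-cold 50 mM Tris-HCl pH 7.4, scintillation counting. Ki given as mean of two determinations.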
# [3] = species on record: Cavia porcellus; experiment: Displacement of [3H]-DTG from sigma2 receptor in guinea pig brain membranes at 1 uM incubated for 120 mins by liquid scintillation counting method relative to control; conditions: Cell membrane
# [4] = target: Voltage-gated inwardly rectifying potassium channel KCNH2 (Homo sapiens, UniProt Q12809); experiment: Inhibition of human ERG expressed in CHO cells by patch clamp assay; format: cell-based
# Voltage-gated inwardly rectifying potassium channel KCNH2, sequence (Q12809 whole entry): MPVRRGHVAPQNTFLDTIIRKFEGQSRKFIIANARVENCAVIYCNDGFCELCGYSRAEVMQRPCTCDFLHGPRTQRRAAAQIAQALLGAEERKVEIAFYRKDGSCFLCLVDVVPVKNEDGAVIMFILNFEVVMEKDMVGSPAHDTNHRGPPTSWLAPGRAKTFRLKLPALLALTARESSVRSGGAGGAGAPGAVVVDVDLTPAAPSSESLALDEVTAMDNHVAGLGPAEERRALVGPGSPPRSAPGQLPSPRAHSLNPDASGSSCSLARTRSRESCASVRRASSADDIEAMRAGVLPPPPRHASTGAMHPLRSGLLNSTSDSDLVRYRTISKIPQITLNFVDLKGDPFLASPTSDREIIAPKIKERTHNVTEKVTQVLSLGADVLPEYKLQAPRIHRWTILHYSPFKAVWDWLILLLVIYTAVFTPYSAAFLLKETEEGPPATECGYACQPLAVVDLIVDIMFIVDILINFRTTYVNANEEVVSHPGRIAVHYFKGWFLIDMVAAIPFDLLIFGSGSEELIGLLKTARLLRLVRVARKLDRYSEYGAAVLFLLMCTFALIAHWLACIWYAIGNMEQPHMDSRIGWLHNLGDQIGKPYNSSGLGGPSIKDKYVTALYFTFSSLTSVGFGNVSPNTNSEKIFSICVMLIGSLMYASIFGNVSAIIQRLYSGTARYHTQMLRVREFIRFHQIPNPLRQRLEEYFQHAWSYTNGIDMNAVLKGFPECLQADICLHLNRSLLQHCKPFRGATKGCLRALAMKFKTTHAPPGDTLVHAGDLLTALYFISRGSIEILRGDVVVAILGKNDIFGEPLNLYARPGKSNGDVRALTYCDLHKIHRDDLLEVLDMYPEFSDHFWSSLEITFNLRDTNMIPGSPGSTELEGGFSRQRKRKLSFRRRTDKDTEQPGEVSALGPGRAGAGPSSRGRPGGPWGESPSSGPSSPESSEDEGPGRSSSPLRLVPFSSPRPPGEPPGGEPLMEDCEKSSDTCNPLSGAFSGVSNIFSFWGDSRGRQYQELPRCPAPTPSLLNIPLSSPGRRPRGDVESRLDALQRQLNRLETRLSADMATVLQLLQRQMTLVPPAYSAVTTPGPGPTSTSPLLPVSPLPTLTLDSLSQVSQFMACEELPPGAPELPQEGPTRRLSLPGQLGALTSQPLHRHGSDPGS
# [5] = Lipophilicity, logP of compound; format: physicochemical; conditions: octanol/water
# Outline: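 Log P determined by a pHmetric technique on a GlpKa or Sirius-T3 instrument.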
# [6] = Volume of distribution at steady state in CD1 mouse at 10 mg/kg, po by HPLC-MS/MS analysis; format: ADME, organism-based; conditions: in vivo
# Outline: (§1)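 Male CD1 mice (25−30 g), groups of 16, given 10 mg/kg orally in 0.5% hydroxypropyl methylcellulose or 1 mg/kg iv in saline. Blood drawn at several times (saphenous vein or intracardiac puncture) into heparinized tubes. Plasma spun at 4 °C, stored at −80 °C, protein-precipitated and assayed by HPLC-MS/MS. Parameters from noncompartmental analysis of concentration−time curves; clearance expressed as % liver blood flow.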
# [7] = Elimination half life in Wistar rat at 10 mg/kg, po by HPLC-MS/MS analysis; format: ADME, organism-based; conditions: in vivo, read-out: beta t1/2 (converted)
# Outline: (§2)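 Male Wistar rats (250−300 g), groups of two, dosed orally at 10 mg/kg in 0.5% hydroxypropyl methylcellulose or iv at 1 mg/kg in saline. Serial blood into heparinized tubes (saphenous vein or cardiac puncture). Plasma kept at −80 °C and measured by HPLC-MS/MS after protein precipitation. Noncompartmental analysis gave parameters; clearance given as % liver blood flow.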
# [8] = Oral bioavailability in CD1 mouse at 10 mg/kg by HPLC-MS/MS analysis; format: ADME, organism-based; conditions: in vivo; outline: as §1
# [9] = target: T1, Sigma non-opioid intracellular receptor 1; experiment: Antagonist activity at human sigma1 receptor expressed in HEK293 cell membranes assessed as ratio of Ki without phenytoin/Ki with phenytoin by [3H]-(+)-pentazocine displacement assay; conditions: Cell membrane, filed as antagonist
# [10] = Volume of distribution at steady state in Wistar rat at 10 mg/kg, po by HPLC-MS/MS analysis; format: ADME, organism-based; conditions: in vivo; outline: as §2
# [11] = Genotoxicity in Salmonella typhimurium by Ames test; format: toxicity; conditions: salmonella enterica subsp. enterica serovar typhimurium
# [12] = Permeability in human Caco-2 cells; format: ADME, cell-based; conditions: read-out: permeability
# [13] = AUC (0 to infinity) in CD1 mouse at 10 mg/kg, po by HPLC-MS/MS analysis; format: ADME, organism-based; design: time infinity, route oral, dose 10 mg/kg; conditions: in vivo; outline: as §1
# [14] = test system: Mus musculus; experiment: Analgesic activity in orally dosed mouse model of intraplantar capsaicin-induced mechanical hypersensitivity-induced pain assessed as reduction in mechanical hypersensitivity; format: functional; conditions: po
# [15] = Clearance in Wistar rat at 10 mg/kg, po by HPLC-MS/MS analysis relative to liver blood flow; format: ADME, organism-based; conditions: in vivo
# [16] = AUC (0 to infinity) in Wistar rat at 10 mg/kg, po by HPLC-MS/MS analysis; format: ADME, organism-based; design: route oral, time infinity, dose 10 mg/kg; conditions: in vivo; outline: as §2
# [17] = Induction of CYP450 expression in human HepaRG cells at 50 uM; format: ADME, cell-based
# Outline: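 HepaRG cells exposed to compound at concentrations up to 50 μM; CYP induction assessed.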
# [18] = Cmax in Wistar rat at 10 mg/kg, po by HPLC-MS/MS analysis; format: ADME, organism-based; design: route oral, dose 10 mg/kg; conditions: in vivo; outline: as §2
# [19] = Elimination half life in CD1 mouse at 10 mg/kg, po by HPLC-MS/MS analysis; format: ADME, organism-based; conditions: in vivo, read-out: beta t1/2 (converted); outline: as §1
# [20] = Oral bioavailability in Wistar rat at 10 mg/kg by HPLC-MS/MS analysis; format: ADME, organism-based; conditions: in vivo; outline: as §2
# [21] = Cmax in CD1 mouse at 10 mg/kg, po by HPLC-MS/MS analysis; format: ADME, organism-based; design: route oral, dose 10 mg/kg; conditions: in vivo; outline: as §1
# [22] = test system: HepG2; experiment: Toxicity in human HepG2 cells assessed as reduction in cell viability up to 100 uM by MTT assay; format: cell-based
# Outline: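 HepG2 cells exposed to compound at up to 100 μM; viability read by MTT assay.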
# [23] = Clearance in CD1 mouse at 10 mg/kg, po by HPLC-MS/MS analysis relative to liver blood flow; format: ADME, organism-based; conditions: in vivo
# [24] = test system: Mus musculus; experiment: Analgesic activity in orally dosed mouse model of […]-induced mechanical hypersensitivity-induced pain assessed as reduction in mechanical hypersensitivity at 80 mg/kg, po; format: functional; design: scale not given: the % may be the effect or the level left
# [25] = Thermodynamic solubility in pH 7.4 buffer; format: physicochemical; conditions: read-out: Therm_solubility
# [26] = Aqueous solubility of compound; format: physicochemical
# [27] = Thermodynamic solubility in pH 2 buffer; format: physicochemical; conditions: read-out: Therm_solubility
# T1 sequence (Q99720 whole entry): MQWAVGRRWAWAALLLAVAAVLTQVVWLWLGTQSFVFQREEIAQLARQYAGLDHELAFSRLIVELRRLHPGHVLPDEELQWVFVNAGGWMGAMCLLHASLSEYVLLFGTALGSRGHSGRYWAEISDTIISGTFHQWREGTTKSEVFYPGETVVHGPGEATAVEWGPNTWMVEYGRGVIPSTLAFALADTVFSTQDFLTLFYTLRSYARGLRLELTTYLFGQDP
smiles,measurement,setting,value
Clc1ccc(-n2ccc(COCCN3CCOCC3)n2)cc1Cl,Ki,[1],0.002 µM
same,Ki,[2],0.137 µM
Cc1cc(CCCN2CCOCC2)nn1-c1ccc(Cl)c(Cl)c1,Ki,[1],0.005 µM
same,Ki,[2],0.232 µM
Cc1cc(COCCN2CCOCC2)nn1-c1ccc2ccccc2c1,inhibition,[3],< 50%
same,Ki,[1],0.209 µM
same,Ki,[2],> 1 µM
CC(C)=CCN1CC[C@]2(C)c3cc(O)ccc3C[C@H]1[C@H]2C [(+)-PENTAZOCINE],Ki,[2],0.719 µM
Cc1ccccc1NC(=N)Nc1ccccc1C [DITOLYLGUANIDINE],Ki,[2],0.023 µM
Cc1cc(COCCN2CCNCC2)nn1-c1ccc(Cl)c(Cl)c1,Ki,[1],0.278 µM
Cc1cc(COCCN2CCOCC2)nn1C1CCCC1,Ki,[1],0.24 µM
same,Ki,[2],> 10 µM
CC(=O)N1CCN(CCCOCc2cc(C)n(-c3ccc(Cl)c(Cl)c3)n2)CC1,inhibition,[3],< 50%
same,Ki,[1],0.009 µM
same,Ki,[2],> 1 µM
same,IC50,[4],4.08 µM
Cc1cc(COCCN2CCCC2)nn1-c1ccc(Cl)c(Cl)c1,Ki,[1],0.006 µM
same,Ki,[2],0.027 µM
same,IC50,[4],5.12 µM
Cc1cc(CCCCN2CCOCC2)nn1-c1ccc(Cl)c(Cl)c1,Ki,[1],0.009 µM
same,Ki,[2],0.116 µM
Cc1cc(COCCN2CCCCC2)nn1-c1ccc(Cl)c(Cl)c1,Ki,[1],0.002 µM
same,Ki,[2],0.028 µM
Cc1cc(COCCN2CCOCC2)nn1-c1ccc(Cl)c(Cl)c1,Ki,[1],0.014 µM
same,Ki,[2],0.399 µM
CC(=O)N1CCN(CCOCc2cc(C)n(-c3ccc(Cl)c(Cl)c3)n2)CC1,inhibition,[3],< 50%
same,Ki,[1],0.015 µM
same,Ki,[2],> 1 µM
same,IC50,[4],> 10 µM
Cc1cc(COCCN2C[C@@H](C)O[C@@H](C)C2)nn1-c1ccc(Cl)c(Cl)c1,Ki,[1],0.003 µM
same,Ki,[2],0.18 µM
O=C(CCCN1CCC(O)(c2ccc(Cl)cc2)CC1)c1ccc(F)cc1 [HALOPERIDOL],Ki,[2],0.022 µM
CC(=O)N1CCN(CCOCc2ccn(-c3ccc(F)c(F)c3)n2)CC1.Cl,logP,[5],1.7
same,Vdss,[6],4.4 L/kg
same,half-life,[7],< 1 h
same,bioavailability,[8],69%
same,Ratio Ki,[9],0.9
same,Vdss,[10],1.2 L/kg
same,Activity,[11],Non-Toxic
same,Papp,[12],51.5 ×10⁻⁶ cm/s
same,AUC(0-inf),[13],1430 ng·h/mL
same,Ki,[1],0.022 µM
same,Ki,[2],> 10 µM
same,ED50,[14],33 mg/kg
same,CL,[15],70%
same,AUC(0-inf),[16],2640 ng·h/mL
same,Activity,[17],Non-Toxic
same,Cmax,[18],1180 ng/mL
same,IC50,[4],> 10 µM
same,half-life,[19],3.4 h
same,bioavailability,[20],60%
same,Cmax,[21],771 ng/mL
same,Activity,[22],Non-Toxic
same,CL,[23],89%
same,Activity,[24],95%
CC(=O)N1CCN(CCOCc2cc(C)n(-c3ccc(F)c(F)c3)n2)CC1,Ki,[1],0.058 µM
same,Ki,[2],> 10 µM
same,IC50,[4],> 10 µM
Cc1cc(OCCN2CCOCC2)nn1-c1ccc2ccccc2c1,solubility thermodynamic,[25],230 µg/mL
same,Vdss,[6],2.2 L/kg
same,half-life,[7],1.2 h
same,bioavailability,[8],34%
same,inhibition,[3],< 50%
same,Vdss,[10],2.9 L/kg
same,AUC(0-inf),[13],958 ng·h/mL
same,solubility,[26],200 µg/mL
same,Ki,[2],> 1 µM
same,CL,[15],109%
same,AUC(0-inf),[16],428 ng·h/mL
same,Cmax,[18],301 ng/mL
same,half-life,[19],0.7 h
same,bioavailability,[20],15%
same,Cmax,[21],622 ng/mL
same,solubility thermodynamic,[27],230 µg/mL
same,CL,[23],65%
same,Activity,[24],54%
